Results taken from ChEMBL document CHEMBL5724801, “EUbOPEN Chemogenomics Library - Multiplex” (2024).
Several values for one entry are separate records, joined by “and”; a condition that tells them apart may be missing. Identical values can stand only once.

Assays:
Type in all cases: toxicity, cell-based
Fibroblast = assay: Multiplex assay against human fibroblast
Procedure, shortened: (§1)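 At seeding, live cells were stained with Hoechst33342, BioTracker Green Microtubule Cytoskeleton Dye, MitoTracker Red and Annexin V Alexa Fluor 680. After compound addition they were imaged on a CQ1 microscope at 37°C and 5% CO2, and CellPathfinder machine-learning gating sorted them into Hoechst high-intensity objects or normal cells, with normal cells further split into healthy, pyknosed or fragmented nuclei and pyknosed cells into mitotic or apoptotic. Tubulin, mitochondrial-mass and membrane-permeability phenotypes are given as per cents of cells with healthy nuclei.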

HEK-293T = assay: Multiplex assay against HEK293T; conditions: human; procedure, shortened: as §1
U2OS = assay: Multiplex assay against U2OS; conditions: human; procedure, shortened: as §1
[1] = 12 h, 1 µM, compound concentration 1 uM
[2] = 12 h, 10 µM, compound concentration 10 uM
[3] = 24 h, 1 µM, compound concentration 1 uM
[4] = 24 h, 10 µM, compound concentration 10 uM
[5] = 48 h, 1 µM, compound concentration 1 uM
[6] = 48 h, 10 µM, compound concentration 10 uM

For CSCC[C@H](NC=O)C(=O)N[C@@H](CC(C)C)C(=O)N[C@@H](Cc1ccccc1)C(=O)O, which “Population Fragmented Nuclei (%)” value (Fibroblast; [1]) is on record?
The value was 18% and 29%.

What about the “Population Healthy Nuclei (%)” value (Fibroblast; [1]) of the same compound?
The value was 69% and 51%.

What about the “Population Mitochondria Different-Phenotype (%)” value (Fibroblast; [1]) of the same compound?
Its value is 3% and 4%.

What about the “Population Tubulin-Different-Phenotype (%)” value (Fibroblast; [1]) of the same compound?
Its value is 26% and 39%.

What about the “Total Cell Count” value (Fibroblast; [1]) of the same compound?
The value was 182 and 175.

And the “Population Fragmented Nuclei (%)” value (Fibroblast; [2])?
The value was 27%.

And the “Population Healthy Nuclei (%)” value (Fibroblast; [2])?
Its value is 39%.

What about the “Population Hoechst High Intensity Objects (%)” value (Fibroblast; [2]) of the same compound?
Its value is 38%.

What about the “Population Membrane Permeable-Phenotype (%)” value (Fibroblast; [2]) of the same compound?
The value was 9%.

What about the “Population Mitochondria Different-Phenotype (%)” value (Fibroblast; [2]) of the same compound?
Its value is 5% and 3%.

And the “Population Normal (%)” value (Fibroblast; [2])?
The value was 61%.

What about the “Population Tubulin-Different-Phenotype (%)” value (Fibroblast; [2]) of the same compound?
The value was 24% and 35%.

And the “Total Cell Count” value (Fibroblast; [2])?
Its value is 112 and 315.

And the “Population Fragmented Nuclei (%)” value (Fibroblast; [3])?
The value was 35%.

What about the “Population Healthy Nuclei (%)” value (Fibroblast; [3]) of the same compound?
Its value is 73% and 46%.

What about the “Population Hoechst High Intensity Objects (%)” value (Fibroblast; [3]) of the same compound?
The value was 7%.

What about the “Population Mitochondria Different-Phenotype (%)” value (Fibroblast; [3]) of the same compound?
Its value is 4% and 9%.

And the “Population Normal (%)” value (Fibroblast; [3])?
Its value is 92%.

What about the “Population Tubulin-Different-Phenotype (%)” value (Fibroblast; [3]) of the same compound?
The value was 18% and 43%.

What about the “Total Cell Count” value (Fibroblast; [3]) of the same compound?
The value was 173 and 179.

What about the “Population Fragmented Nuclei (%)” value (Fibroblast; [4]) of the same compound?
Its value is 19%.

And the “Population Healthy Nuclei (%)” value (Fibroblast; [4])?
The value was 38%.

What about the “Population Hoechst High Intensity Objects (%)” value (Fibroblast; [4]) of the same compound?
Its value is 32%.

What about the “Population Membrane Permeable-Phenotype (%)” value (Fibroblast; [4]) of the same compound?
The value was 3%.

What about the “Population Mitochondria Different-Phenotype (%)” value (Fibroblast; [4]) of the same compound?
The value was 7% and 10%.

And the “Population Normal (%)” value (Fibroblast; [4])?
The value was 67%.

And the “Population Tubulin-Different-Phenotype (%)” value (Fibroblast; [4])?
Its value is 25% and 47%.

What about the “Total Cell Count” value (Fibroblast; [4]) of the same compound?
Its value is 107 and 230.

And the “Population Fragmented Nuclei (%)” value (Fibroblast; [5])?
Its value is 16% and 36%.

What about the “Population Healthy Nuclei (%)” value (Fibroblast; [5]) of the same compound?
The value was 69% and 47%.

And the “Population Mitochondria Different-Phenotype (%)” value (Fibroblast; [5])?
The value was 1% and 8%.

What about the “Population Tubulin-Different-Phenotype (%)” value (Fibroblast; [5]) of the same compound?
Its value is 21% and 54%.

What about the “Total Cell Count” value (Fibroblast; [5]) of the same compound?
The value was 184 and 174.

What about the “Population Fragmented Nuclei (%)” value (Fibroblast; [6]) of the same compound?
The value was 18%.

And the “Population Healthy Nuclei (%)” value (Fibroblast; [6])?
The value was 44%.

What about the “Population Hoechst High Intensity Objects (%)” value (Fibroblast; [6]) of the same compound?
The value was 29%.

And the “Population Membrane Permeable-Phenotype (%)” value (Fibroblast; [6])?
Its value is 4%.

And the “Population Mitochondria Different-Phenotype (%)” value (Fibroblast; [6])?
Its value is 4% and 1%.

What about the “Population Normal (%)” value (Fibroblast; [6]) of the same compound?
Its value is 70%.

What about the “Population Tubulin-Different-Phenotype (%)” value (Fibroblast; [6]) of the same compound?
Its value is 24% and 47%.

And the “Total Cell Count” value (Fibroblast; [6])?
The value was 110 and 231.

And the “Population Apoptotic (%)” value (HEK-293T; [1])?
Its value is 28%.

What about the “Population Mitochondria Different-Phenotype (%)” value (HEK-293T; [1]) of the same compound?
Its value is 47% and 57%.

And the “Population Mitotic Cells (%)” value (HEK-293T; [1])?
The value was 71%.

And the “Population Tubulin-Different-Phenotype (%)” value (HEK-293T; [1])?
The value was 23% and 16%.

What about the “Total Cell Count” value (HEK-293T; [1]) of the same compound?
The value was 466 and 437.

And the “Population Apoptotic (%)” value (HEK-293T; [2])?
The value was 54%.

What about the “Population Mitochondria Different-Phenotype (%)” value (HEK-293T; [2]) of the same compound?
The value was 52% and 64%.

And the “Population Mitotic Cells (%)” value (HEK-293T; [2])?
Its value is 45%.

And the “Population Tubulin-Different-Phenotype (%)” value (HEK-293T; [2])?
Its value is 37% and 31%.

What about the “Total Cell Count” value (HEK-293T; [2]) of the same compound?
The value was 366 and 375.

What about the “Population Apoptotic (%)” value (HEK-293T; [3]) of the same compound?
The value was 21%.

What about the “Population Mitochondria Different-Phenotype (%)” value (HEK-293T; [3]) of the same compound?
The value was 21% and 37%.

And the “Population Mitotic Cells (%)” value (HEK-293T; [3])?
The value was 78%.

And the “Population Tubulin-Different-Phenotype (%)” value (HEK-293T; [3])?
Its value is 14% and 12%.

And the “Total Cell Count” value (HEK-293T; [3])?
The value was 679 and 550.

What about the “Population Apoptotic (%)” value (HEK-293T; [4]) of the same compound?
Its value is 25% and 36%.

What about the “Population Mitochondria Different-Phenotype (%)” value (HEK-293T; [4]) of the same compound?
The value was 38% and 53%.

And the “Population Mitotic Cells (%)” value (HEK-293T; [4])?
The value was 75% and 64%.

What about the “Population Tubulin-Different-Phenotype (%)” value (HEK-293T; [4]) of the same compound?
Its value is 25% and 22%.

What about the “Total Cell Count” value (HEK-293T; [4]) of the same compound?
Its value is 479 and 490.

And the “Population Apoptotic (%)” value (HEK-293T; [5])?
The value was 29% and 20%.

What about the “Population Mitochondria Different-Phenotype (%)” value (HEK-293T; [5]) of the same compound?
The value was 12% and 17%.

And the “Population Mitotic Cells (%)” value (HEK-293T; [5])?
The value was 79%.

And the “Population Tubulin-Different-Phenotype (%)” value (HEK-293T; [5])?
The value was 12%.

What about the “Total Cell Count” value (HEK-293T; [5]) of the same compound?
Its value is 1154 and 838.

And the “Population Apoptotic (%)” value (HEK-293T; [6])?
Its value is 28% and 36%.

What about the “Population Mitochondria Different-Phenotype (%)” value (HEK-293T; [6]) of the same compound?
The value was 24% and 28%.

And the “Population Mitotic Cells (%)” value (HEK-293T; [6])?
The value was 71% and 63%.

What about the “Population Tubulin-Different-Phenotype (%)” value (HEK-293T; [6]) of the same compound?
The value was 12% and 14%.

And the “Total Cell Count” value (HEK-293T; [6])?
The value was 704 and 674.

What about the “Population Apoptotic (%)” value (U2OS; [1]) of the same compound?
Its value is 73% and 100%.

And the “Population Fragmented Nuclei (%)” value (U2OS; [1])?
The value was 29% and 17%.

What about the “Population Healthy Nuclei (%)” value (U2OS; [1]) of the same compound?
Its value is 75%.

What about the “Population Mitochondria Different-Phenotype (%)” value (U2OS; [1]) of the same compound?
The value was 4% and 3%.

What about the “Total Cell Count” value (U2OS; [1]) of the same compound?
The value was 254 and 135.

And the “Population Apoptotic (%)” value (U2OS; [2])?
Its value is 69% and 90%.

And the “Population Fragmented Nuclei (%)” value (U2OS; [2])?
The value was 23% and 16%.

What about the “Population Healthy Nuclei (%)” value (U2OS; [2]) of the same compound?
The value was 70% and 74%.

And the “Population Membrane Permeable-Phenotype (%)” value (U2OS; [2])?
Its value is 4%.

And the “Population Mitochondria Different-Phenotype (%)” value (U2OS; [2])?
The value was 1% and 2%.

And the “Population Mitotic Cells (%)” value (U2OS; [2])?
Its value is 30%.

And the “Total Cell Count” value (U2OS; [2])?
Its value is 202 and 123.

And the “Population Apoptotic (%)” value (U2OS; [3])?
Its value is 91% and 90%.

What about the “Population Fragmented Nuclei (%)” value (U2OS; [3]) of the same compound?
Its value is 24% and 17%.

What about the “Population Healthy Nuclei (%)” value (U2OS; [3]) of the same compound?
The value was 75%.

And the “Population Mitochondria Different-Phenotype (%)” value (U2OS; [3])?
Its value is 3% and 0%.

And the “Population Mitotic Cells (%)” value (U2OS; [3])?
The value was 8%.

What about the “Total Cell Count” value (U2OS; [3]) of the same compound?
Its value is 288 and 147.

And the “Population Apoptotic (%)” value (U2OS; [4])?
Its value is 76% and 100%.

And the “Population Fragmented Nuclei (%)” value (U2OS; [4])?
The value was 23% and 19%.

What about the “Population Healthy Nuclei (%)” value (U2OS; [4]) of the same compound?
Its value is 68% and 70%.

What about the “Population Membrane Permeable-Phenotype (%)” value (U2OS; [4]) of the same compound?
Its value is 8%.

And the “Population Mitochondria Different-Phenotype (%)” value (U2OS; [4])?
The value was 1% and 2%.

And the “Population Mitotic Cells (%)” value (U2OS; [4])?
The value was 23% and 0%.

And the “Total Cell Count” value (U2OS; [4])?
The value was 247 and 147.

What about the “Population Fragmented Nuclei (%)” value (U2OS; [5]) of the same compound?
Its value is 16% and 18%.

And the “Population Healthy Nuclei (%)” value (U2OS; [5])?
The value was 75% and 68%.

What about the “Population Membrane Permeable-Phenotype (%)” value (U2OS; [5]) of the same compound?
Its value is 4%.

What about the “Population Mitochondria Different-Phenotype (%)” value (U2OS; [5]) of the same compound?
Its value is 3% and 1%.

And the “Total Cell Count” value (U2OS; [5])?
The value was 411 and 202.

And the “Population Apoptotic (%)” value (U2OS; [6])?
Its value is 90% and 100%.

What about the “Population Fragmented Nuclei (%)” value (U2OS; [6]) of the same compound?
Its value is 20% and 53%.

And the “Population Healthy Nuclei (%)” value (U2OS; [6])?
The value was 70% and 25%.

And the “Population Mitotic Cells (%)” value (U2OS; [6])?
Its value is 9% and 0%.
